In brackets after ≈: the same amount, converted by molar mass.
Key:
SH-SY5Y [1] = assay: Cell viability of human SH-SY5Y cells at 0.1 uM after 24 hrs by MTS assay; format: functional
Summary of the method: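 SH-SY5Y cells were grown in 1:1 EMEM/F12K with 10% heat-inactivated FBS at 37 °C and 5% CO₂. One day after plating, cells were pretreated with compound for 2 h, then exposed to hydrogen peroxide for 24 h. MTS reagent was added for 3 h at 37 °C and OD read at 490 nm. Viability is % of control, from at least two independent experiments in triplicate.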

Rattus norvegicus [2] = assay: Cardioprotective effect in Sprague-Dawley rat myocardial infarction model assessed as reduction of infract area in heart at 0.1 mg/kg, ip; format: functional; set-up: scale not given: the % may be the effect or the level left; details: route intraperitoneal
Summary of the method: (§1)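 Male Sprague–Dawley rats (260–290 g) were anesthetized with ketamine ([…]) and xylazine (5 mg/kg). A single ip dose was given 1 h before regional myocardial ischemia (30 min), followed by 3 h reperfusion. After 1% Evans blue, the left ventricle was cut into two slices and stained with TTC. Infarct size was expressed as % of area at risk versus vehicle, using Student's t-test (P < 0.05).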

Bacillus subtilis = assay: Antimicrobial activity against Bacillus subtilis ATCC 6633 after 16 to 18 hrs by agar dilution method; format: functional
Summary of the method: (§2)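 Agar dilution MIC per CLSI on Mueller Hinton agar. Stocks were diluted in DMSO or 0.1 M NaOH as a twofold series, with final concentrations 0.06–128. Plates were spotted at 10⁴ cfu/spot and incubated in ambient air at 36 °C for 16–18 h. MIC was the lowest concentration that prevented visible growth.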

Rattus norvegicus [3] = assay: Cardioprotective effect in Sprague-Dawley rat myocardial infarction model assessed as reduction of infract area in heart at 0.01 mg/kg, ip; format: functional; set-up: scale not given: the % may be the effect or the level left; details: route intraperitoneal; summary of the method: as §1
Enterococcus faecalis = assay: Antibacterial activity against Enterococcus faecalis ATCC 29212 after 16 to 18 hrs by agar dilution method; format: functional
Summary of the method: (§3)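 Agar dilution MIC following CLSI guidance. E. faecalis was grown on Brain–Heart Infusion agar and the other strains on Mueller Hinton agar. Compounds were diluted in DMSO or 0.1 M NaOH in twofold steps to give final concentrations of 0.06–128 µg/mL. Inocula of 10^4 cfu/spot were incubated 16–18 h at 36 °C in ambient air. MIC was taken as the lowest concentration preventing visible growth.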

Rattus norvegicus [4] = assay: Antiischemic effect in Sprague-Dawley rat focal ischemic sroke model assessed as reduction of infract size in brain at 0.01 mg/kg, ip after 24 hrs under post-ischemic conditions; set-up: scale not given: the % may be the effect or the level left; details: route intraperitoneal
Serratia marcescens = assay: Antibacterial activity against Serratia marcescens ATCC 27117 after 16 to 18 hrs by agar dilution method; format: functional; summary of the method: as §2
Rattus norvegicus [5] = assay: Antiischemic effect in Sprague-Dawley […] sroke model assessed as reduction of infract size in brain at 0.1 mg/kg, ip after 24 hrs under pre-ischemic conditions; format: functional; set-up: scale not given: the % may be the effect or the level left; details: route intraperitoneal
Summary of the method: (§4)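 Rat MCAO with 2 h ischemia and 22 h reperfusion, pre-ischemic regimen. Compound was given ip three times: 3 h and 1 h before, and 1 h after, MCA occlusion. Brains were removed 24 h after ischemia, cut into seven slices, and stained with TTC. Infarct volume was measured by computer-assisted planimetry and expressed as % reduction versus vehicle-treated rats.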

Staphylococcus aureus = assay: Antibacterial activity against Staphylococcus aureus ATCC 25923 after 16 to 18 hrs by agar dilution method; format: functional; summary of the method: as §3
Escherichia coli = assay: Antibacterial activity against Escherichia coli ATCC 25922 after 16 to 18 hrs by agar dilution method; format: functional; summary of the method: as §3
Rattus norvegicus [6] = assay: Cardioprotective effect in Sprague-Dawley rat myocardial infarction model assessed as reduction of infract area in heart at 0.001 mg/kg, ip; format: functional; set-up: scale not given: the % may be the effect or the level left; details: route intraperitoneal; summary of the method: as §1
Rattus norvegicus [7] = assay: Cardioprotective effect in Sprague-Dawley rat myocardial infarction model assessed as reduction of infract size in heart at 0.01 mg/kg, ip; format: functional; set-up: scale not given: the % may be the effect or the level left; details: route intraperitoneal; summary of the method: as §1
Rattus norvegicus [8] = assay: Antiischemic effect in Sprague-Dawley rat focal ischemic sroke model assessed as reduction of infract size in brain at 0.01 mg/kg, ip after 24 hrs under pre-ischemic conditions; format: functional; set-up: scale not given: the % may be the effect or the level left; details: route intraperitoneal; summary of the method: as §4
Enterobacter cloacae = assay: Antibacterial activity against Enterobacter cloacae ATCC 13047 after 16 to 18 hrs by agar dilution method; format: functional
SH-SY5Y [9] = assay: Enhancement of cell viability of human SH-SY5Y cells at 0.1 uM after 24 hrs by MTS assay relative to control; format: functional
Summary of the method: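 SH-SY5Y neuroblastoma cells were grown in 1:1 EMEM/F12K with 10% heat-inactivated FBS at 37 °C, 5% CO2. After 1 day, cells were pretreated with compound at 0.1 µM for 2 h, then exposed to 200 µM H2O2 for 24 h. Viability was read by MTS (3 h, 37 °C, OD 490 nm) as a percentage of control. At least two independent experiments, each in triplicate.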

[10] = system: Staphylococcus epidermidis; assay: Antibacterial activity against Staphylococcus epidermidis ATCC 12228 after 16 to 18 hrs by agar dilution method; format: functional; summary of the method: as §3
Rattus norvegicus [11] = assay: Antiischemic effect in Sprague-Dawley rat focal ischemic sroke model assessed as reduction of infract size in brain at 0.001 mg/kg, ip after 24 hrs under pre-ischemic conditions; format: functional; set-up: scale not given: the % may be the effect or the level left; details: route intraperitoneal; summary of the method: as §4
Rattus norvegicus [12] = assay: Cardioprotective effect in Sprague-Dawley rat myocardial infarction model assessed as reduction of infract size in heart at 0.001 mg/kg, ip; format: functional; set-up: scale not given: the % may be the effect or the level left; details: route intraperitoneal; summary of the method: as §1

| SMILES | Activity (SH-SY5Y [1]) [%] | MIC (Bacillus subtilis) [µg/mL] | MIC (Enterococcus faecalis) [µg/mL] | MIC (Serratia marcescens) [µg/mL] | MIC (Staphylococcus aureus) [µg/mL] | MIC [10] [µg/mL] | other results |
| --- | --- | --- | --- | --- | --- | --- | --- |
| Cc1c(C(=O)O)c(=O)c2cc(F)c(N3CCNCC3)cc2n1C1CC1 | 49.9 |  |  |  |  |  |  |
| O=C(O)c1cn(C2CC2)c2cc(N3CCNCC3)ccc2c1=O | 61.7 | 8 (≈ 25.5 µM) | 64 (≈ 204 µM) | 4 (≈ 12.8 µM) | 32 (≈ 102 µM) | 16 (≈ 51.1 µM) | Activity (Rattus norvegicus [2]): 78.3%; Activity (Rattus norvegicus [3]): 53.1%; Activity (Rattus norvegicus [4]): 8.9%; Activity (Rattus norvegicus [5]): 5.3%; MIC (Escherichia coli): 0.5 µg/mL (≈ 1.6 µM); Activity (Rattus norvegicus [6]): 62.1%; Activity (Rattus norvegicus [7]): 26.6%; Activity (Rattus norvegicus [8]): 32.1%; MIC (Enterobacter cloacae): 1 µg/mL (≈ 3.19 µM); Activity (SH-SY5Y [9]): 42%; Activity (Rattus norvegicus [11]): 9.6%; Activity (Rattus norvegicus [12]): 14.2% |
| O=c1ccn(C2CC2)c2cc(N3CCNCC3)c(F)cc12 | 57.4 | 8 (≈ 27.8 µM) | 8 (≈ 27.8 µM) | 1 (≈ 3.48 µM) | 16 (≈ 55.7 µM) | 8 (≈ 27.8 µM) | MIC (Escherichia coli): < 0.12 µg/mL; MIC (Enterobacter cloacae): 0.5 µg/mL (≈ 1.74 µM); Activity (SH-SY5Y [9]): 33% |
| O=C(O)c1cn(C2CC2)c2ccccc2c1=O | 39 |  |  |  |  |  |  |
| O=C(O)c1cn(C2CC2)c2ccc(F)cc2c1=O | 45.1 |  |  |  |  |  |  |
| O=C(O)c1cn(C2CC2)c2cc(N3CCNCC3)c(F)cc2c1=S | 27.1 |  |  |  |  |  |  |
| O=C(O)c1cn(C2CC2)c2cc(N3CCCCC3)c(F)cc2c1=O | 44.1 |  |  |  |  |  |  |
| O=C(O)c1cn(C2CC2)c2cc(N3CCNCC3)c(F)cc2c1=O [CIPROFLOXACIN] | 46.5 | 1 (≈ 3.02 µM) | 2 (≈ 6.04 µM) | 0.125 (≈ 0.377 µM) | 2 (≈ 6.04 µM) | 1 (≈ 3.02 µM) |  |
| O=C(O)c1cn(C2CC2)c2cc(C3CCNCC3)c(F)cc2c1=O | 42.4 |  |  |  |  |  |  |
